Published values from different studies.
Target: Tyrosine-protein kinase receptor Tie-1 (TIE1, Homo sapiens, UniProt P35590)

| Compound | assay | setting | remaining binding [%] |
| --- | --- | --- | --- |
| C[C@@H](c1ccc(-n2cnc3c(N)ncnc32)cc1)N1CCc2nn(C)c(Cc3ccccc3)c2C1=O | binding, competition with immobilised ligand | 0.1 µM | 84 |
| CC1CCCN1c1nccc(-c2cnn3ncccc23)n1 (stereo not shown) | binding | 1 µM | 100 |
| O=C(NCC1CCOCC1)c1n[nH]cc1NC(=O)c1c(F)cccc1F | binding, competition with immobilised ligand | 1 µM | 85 |
| CN(C)c1nccc(-c2cnn3ncccc23)n1 | binding | 1 µM | 100 |
| c1cncc(-c2cccc(Nc3nccc(NC4CCCCC4)n3)c2)c1 | binding, competition with immobilised ligand | 10 µM | 17 |
| Cc1cnc(Nc2ccc(C(=O)N3CCC(N4CCCC4)CC3)cc2)nc1-c1cc2ccccc2s1 | binding, competition with immobilised ligand | 1 µM | 10 |
| C[C@H]1CCN(c2nccc(-c3cnn4ncccc34)n2)C1 | binding | 1 µM | 75 |
| CCS(=O)(=O)c1cc2cc(C[C@](O)(CC(C)(C)c3ccc(F)cc3C(N)=O)C(F)(F)F)[nH]c2cn1 | cell-free assay, competition with immobilised ligand | 1 µM | 100 |
| CN(c1nccc(-c2cnn3ncccc23)n1)C1CC1 | binding | 1 µM | 100 |
| Cc1noc([C@H]2C[C@@H](c3ccc(C(F)(F)F)cc3)CN(C(=O)N3CCS(=O)(=O)C3)C2)n1 | cell-free assay, competition with immobilised ligand | 1 µM | 89 |
| COc1cnc(Nc2cccc(S(N)(=O)=O)c2)nc1N1CCN(c2ccccc2)C(=O)C1 | binding, competition with immobilised ligand | 1 µM | 100 |
| O=C(c1ccc(Nc2ncc(Cl)c(-c3ccc(Cl)s3)n2)cc1)N1CCC(N2CCCC2)CC1 | binding, competition with immobilised ligand | 1 µM | 18 |
| c1cnn2ncc(-c3ccnc(N4CCC45COC5)n3)c2c1 | binding | 1 µM | 100 |
| C[C@@H](c1cccc(C#N)c1)n1cc(Cl)cc(C(N)=O)c1=N | cell-free assay, competition with immobilised ligand | 1 µM | 87 |
| O=C(c1ccc(Nc2nccc(-c3cc4ccccc4s3)n2)cc1)N1CCC(N2CCCC2)CC1 | binding, competition with immobilised ligand | 1 µM | 23 |
| CS(=O)(=O)NCC[C@H](NC(=O)c1cncc2c1cnn2-c1ccc(F)cc1)c1ccnc(S(C)(=O)=O)c1 | cell-free assay, competition with immobilised ligand | 1 µM | 100 |
| Cc1cnn2ncc(-c3ccnc(N(C)C)n3)c2c1 | binding | 1 µM | 98 |
| FC(F)(F)Oc1cccc(-c2cnc3ccc(-c4ccncc4)nn23)c1 | cell-free assay, competition with immobilised ligand | 5 µM | 84 |
| O=S(=O)(NC1CCC(c2cc(F)ccc2F)(S(=O)(=O)c2ccc(Cl)cc2)CC1)C(F)(F)F (stereo not shown) | cell-free assay, competition with immobilised ligand | 1 µM | 100 |
| COc1ncc2cc3ccccc3nc2c1C#N | cell-free assay, competition with immobilised ligand | 5 µM | 100 |
| N[C@H]1CCN(c2nccc(-c3cnn4ncccc34)n2)C1 | binding | 1 µM | 100 |
| CCc1ccccc1C(=O)Nc1n[nH]c2c(C)c(F)c(C3C(C#N)=C(C)N(C)C(C)=C3C#N)cc12 | cell-free assay, competition with immobilised ligand | 1 µM | 100 |
